Reference: ChEMBL document CHEMBL4837261, “Optimization of TopoIV Potency, ADMET Properties, and hERG Inhibition of 5-Amino-1,3-dioxane-Linked Novel Bacterial Topoisomerase Inhibitors: Identification of a Lead with In Vivo Efficacy against MRSA” (J Med Chem, 2021)
pIC50: −log10 of the molar value. In brackets after ≈: the same amount, converted by molar mass.

Legend:
Staphylococcus aureus [1] = experiment: Antibacterial activity against Staphylococcus aureus ATCC 29213 by CLSI method; type: functional
Staphylococcus aureus [2] = experiment: Antibacterial activity against methicillin-resistant Staphylococcus aureus USA300 by CLSI method; type: functional
Staphylococcus aureus [3] = experiment: Antibacterial activity against cystic fibrosis isolate Staphylococcus aureus by CLSI method; type: functional
DNA gyrase [4] = biological target: DNA gyrase (Staphylococcus aureus, UniProt P0A0K8+P20831); experiment: Inhibition of Staphylococcus aureus Gyrase supercoiling activity assessed as reduction in supercoiling pBR322 DNA by measuring relaxation by bromophenol blue staining based TAE gel method; type: protein-complex assay
Topoisomerase IV = Topoisomerase IV (Staphylococcus aureus, UniProt P0C1S7+P0C1U9); experiment: Inhibition of Staphylococcus aureus topoisomerase IV decatenation activity using kDNA as substrate by ethidium bromide/bromophenol blue staining based agarose gel electrophoresis analysis; type: protein-complex assay
Staphylococcus aureus [5] = experiment: Antibacterial activity against Staphylococcus aureus 3527 by CLSI method; type: functional
Staphylococcus aureus [6] = experiment: Antibacterial activity against Staphylococcus aureus harbouring GyrA D83N mutant by CLSI method; type: functional
K562 = experiment: Growth inhibition of log-phase human K562 cells incubated for 48 hrs by NBTI cell counting analysis; type: functional, cell-based; conditions: Homo sapiens, K562, 48 h; read-out: IC50
[7] = Growth inhibition of human K/VP.5 cells incubated for 48 hrs by NBTI cell counting analysis; type: functional; conditions: K562, 48 h
Staphylococcus aureus [8] = experiment: Selectivity index, ratio of IC50 for inhibition of Staphylococcus aureus topoisomerase IV decatenation activity to IC50 for inhibition of Staphylococcus aureus DNA gyrase supercoiling activity
Procedure, shortened: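 Both IC50s were measured in gel-based assays with S. aureus enzymes: supercoiling inhibition for DNA gyrase and decatenation inhibition for TopoIV. The ratio is TopoIV IC50 divided by gyrase IC50.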

HepaRG = experiment: Cytotoxicity against human HepaRG cells at 100 uM by ATP depletion assay; type: cell-based
Procedure, shortened: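 An ATP depletion read-out in HepaRG cells gave cytotoxicity across 0.01–100 μM, reported as % cytotoxicity at 100 μM.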

[9] = biological target: 5-hydroxytryptamine receptor 2B (Homo sapiens) (UniProt P41595); experiment: Displacement of [3H]Lysergic acid diethylamide from human recombinant 5HT2B receptor expressed in CHO-K1 cells at 100 uM by radioligand binding assay; type: cell-based
[10] = biological target: Acetylcholinesterase (Homo sapiens) (UniProt P22303); experiment: Inhibition of human recombinant acetylcholinesterase receptor expressed in HEK293 cells at 100 uM by spectrophotometry; type: cell-based
[11] = Permeability of the compound from apical to basolateral side in human Caco-2 cells; type: ADME, cell-based; conditions: read-out: permeability
[12] = Permeability of the compound from basolateral to apical side in human Caco-2 cells; type: ADME, cell-based; conditions: read-out: permeability
Procedure, shortened: (§1)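 Run at RTI International. Covers plasma protein binding (mouse, human; percent free), CACO-2 permeability and efflux, and microsomal stability (mouse and human microsomes) giving half-life.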

[13] = Metabolic stability in CD1 mouse microsomes assessed as half life; type: ADME, Microsome
[14] = Metabolic stability in human microsomes assessed as half life; type: ADME, Microsome; procedure, shortened: as §1
CYP1A2 = CYP1A2 (Homo sapiens, UniProt P05177); experiment: Inhibition of CYP1A2 (unknown origin) at 10 uM relative to control; type: ADME
CYP2B6 = CYP2B6 (Homo sapiens, UniProt P20813); experiment: Inhibition of CYP2B6 (unknown origin) at 10 uM relative to control; type: ADME
CYP2C8 = CYP2C8 (Homo sapiens, UniProt P10632); experiment: Inhibition of CYP2C8 (unknown origin) at 10 uM relative to control; type: ADME
CYP2C9 = CYP2C9 (Homo sapiens, UniProt P11712); experiment: Inhibition of CYP2C9 (unknown origin) at 10 uM relative to control; type: ADME
CYP2C19 = CYP2C19 (Homo sapiens, UniProt P33261); experiment: Inhibition of CYP2C19 (unknown origin) at 10 uM relative to control; type: ADME
CYP2D6 = CYP2D6 (Homo sapiens, UniProt P10635); experiment: Inhibition of CYP2D6 (unknown origin) at 10 uM relative to control; type: ADME
[15] = Metabolic stability in CD1 mouse liver microsomes assessed as intrinsic clearance at 2 uM measured up to 120 mins by LC-MS/MS analysis; type: ADME, Microsome; conditions: 2 h
[16] = Metabolic stability in CD1 mouse liver microsomes assessed as half life at 2 uM measured up to 120 mins by LC-MS/MS analysis; type: ADME, Microsome
[17] = Half life in ICR (CD-1) mouse at 10 mg/kg, iv measured up to 1440 mins by LC-MS/MS analysis; type: ADME, organism-based; conditions: in vivo
Procedure, shortened: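 Male ICR (CD-1) mice, 22 ± 2 g, given the free base in DMSO/Solutol HS-15/0.9% NaCl (5/5/90, v/v/v), IV at 10 mg/kg or PO at 50 mg/kg; 24 mice per route, three per timepoint. Plasma was taken by cardiac puncture at 3–1440 min (IV) or 10–1440 min (PO), measured by LC-MS/MS, and parameters were derived by noncompartmental analysis.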

Staphylococcus aureus [18] = experiment: Antibacterial activity against Staphylococcus aureus by CLSI method; type: functional
Procedure, shortened: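 MICs were determined by broth microdilution per CLSI guidelines, in triplicate at minimum. Strains were S. aureus ATCC 29213, MRSA USA300 and a cystic fibrosis respiratory isolate, and ranges are given where seen.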

Enterococcus sp. = experiment: Antibacterial activity against Enterococcus sp. by CLSI method; type: functional
Streptococcus pneumoniae = experiment: Antibacterial activity against Streptococcus pneumoniae by CLSI method; type: functional
Acinetobacter baumannii = experiment: Antibacterial activity against Acinetobacter baumannii by CLSI method; type: functional
Bacillus anthracis = experiment: Antibacterial activity against Bacillus anthracis by CLSI method; type: functional
DNA gyrase [19] = biological target: DNA gyrase (Staphylococcus aureus, UniProt P0A0K8+P20831, D83N); experiment: Inhibition of Staphylococcus aureus DNA Gyrase D83N mutant assessed as reduction in supercoiling pBR322 DNA by measuring relaxation by bromophenol blue staining based TAE gel method
Streptococcus pyogenes = experiment: Antibacterial activity against Streptococcus pyogenes isolates by CLSI method; type: functional

CYP2B6, sequence (P20813 whole entry): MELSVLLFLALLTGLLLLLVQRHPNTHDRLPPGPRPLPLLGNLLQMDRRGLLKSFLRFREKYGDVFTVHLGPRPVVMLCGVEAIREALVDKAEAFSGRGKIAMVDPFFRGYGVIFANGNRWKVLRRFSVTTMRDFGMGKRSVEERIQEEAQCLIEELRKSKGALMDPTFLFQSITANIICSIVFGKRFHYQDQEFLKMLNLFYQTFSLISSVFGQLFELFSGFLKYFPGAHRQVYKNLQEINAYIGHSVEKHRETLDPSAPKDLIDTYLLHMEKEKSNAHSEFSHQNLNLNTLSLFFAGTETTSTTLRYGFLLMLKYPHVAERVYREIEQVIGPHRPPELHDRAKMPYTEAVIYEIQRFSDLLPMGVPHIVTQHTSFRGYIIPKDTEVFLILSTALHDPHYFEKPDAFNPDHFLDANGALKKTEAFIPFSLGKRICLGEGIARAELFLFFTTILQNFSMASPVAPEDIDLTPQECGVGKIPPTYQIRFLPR
CYP2C8, sequence (P10632 whole entry): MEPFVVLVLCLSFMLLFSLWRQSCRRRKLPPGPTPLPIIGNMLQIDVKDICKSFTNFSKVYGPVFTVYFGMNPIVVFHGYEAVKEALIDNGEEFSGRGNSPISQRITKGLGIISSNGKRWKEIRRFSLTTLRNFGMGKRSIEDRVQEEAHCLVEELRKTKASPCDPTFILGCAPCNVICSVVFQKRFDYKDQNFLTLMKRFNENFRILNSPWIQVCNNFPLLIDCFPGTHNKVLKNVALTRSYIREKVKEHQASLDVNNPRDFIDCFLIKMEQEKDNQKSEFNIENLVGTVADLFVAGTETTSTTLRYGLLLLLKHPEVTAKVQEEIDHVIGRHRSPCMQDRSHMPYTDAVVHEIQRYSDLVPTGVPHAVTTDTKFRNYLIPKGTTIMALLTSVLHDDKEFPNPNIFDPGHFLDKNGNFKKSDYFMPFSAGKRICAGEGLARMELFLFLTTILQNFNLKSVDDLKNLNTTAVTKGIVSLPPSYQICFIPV
CYP1A2, sequence (P05177 whole entry): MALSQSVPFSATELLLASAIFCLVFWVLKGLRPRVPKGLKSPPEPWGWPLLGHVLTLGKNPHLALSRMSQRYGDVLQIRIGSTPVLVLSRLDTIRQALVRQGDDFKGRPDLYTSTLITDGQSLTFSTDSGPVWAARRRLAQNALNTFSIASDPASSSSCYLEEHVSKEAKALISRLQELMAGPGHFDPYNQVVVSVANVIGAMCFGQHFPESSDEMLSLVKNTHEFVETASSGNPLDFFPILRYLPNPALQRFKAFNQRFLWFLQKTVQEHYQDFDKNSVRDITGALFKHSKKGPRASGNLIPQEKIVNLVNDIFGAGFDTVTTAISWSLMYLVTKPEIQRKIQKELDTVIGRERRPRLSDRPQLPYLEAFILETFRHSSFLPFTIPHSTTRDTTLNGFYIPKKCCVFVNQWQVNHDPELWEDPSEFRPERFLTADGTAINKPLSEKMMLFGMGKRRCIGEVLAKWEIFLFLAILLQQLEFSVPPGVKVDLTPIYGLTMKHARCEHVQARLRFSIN
CYP2C9, sequence (P11712 whole entry): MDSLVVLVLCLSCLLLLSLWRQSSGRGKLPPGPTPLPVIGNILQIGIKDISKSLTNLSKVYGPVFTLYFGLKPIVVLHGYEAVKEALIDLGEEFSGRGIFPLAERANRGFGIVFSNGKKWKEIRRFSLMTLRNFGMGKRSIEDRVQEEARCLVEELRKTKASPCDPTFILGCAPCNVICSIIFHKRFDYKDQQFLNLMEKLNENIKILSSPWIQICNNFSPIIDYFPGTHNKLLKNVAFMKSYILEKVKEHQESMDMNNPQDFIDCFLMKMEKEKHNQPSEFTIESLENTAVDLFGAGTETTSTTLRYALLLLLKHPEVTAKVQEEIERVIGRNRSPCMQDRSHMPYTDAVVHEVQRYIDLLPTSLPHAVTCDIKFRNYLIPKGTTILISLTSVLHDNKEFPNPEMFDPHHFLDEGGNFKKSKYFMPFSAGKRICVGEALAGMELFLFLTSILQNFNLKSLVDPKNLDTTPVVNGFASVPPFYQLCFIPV
5-hydroxytryptamine receptor 2B (Homo sapiens), sequence (P41595 whole entry): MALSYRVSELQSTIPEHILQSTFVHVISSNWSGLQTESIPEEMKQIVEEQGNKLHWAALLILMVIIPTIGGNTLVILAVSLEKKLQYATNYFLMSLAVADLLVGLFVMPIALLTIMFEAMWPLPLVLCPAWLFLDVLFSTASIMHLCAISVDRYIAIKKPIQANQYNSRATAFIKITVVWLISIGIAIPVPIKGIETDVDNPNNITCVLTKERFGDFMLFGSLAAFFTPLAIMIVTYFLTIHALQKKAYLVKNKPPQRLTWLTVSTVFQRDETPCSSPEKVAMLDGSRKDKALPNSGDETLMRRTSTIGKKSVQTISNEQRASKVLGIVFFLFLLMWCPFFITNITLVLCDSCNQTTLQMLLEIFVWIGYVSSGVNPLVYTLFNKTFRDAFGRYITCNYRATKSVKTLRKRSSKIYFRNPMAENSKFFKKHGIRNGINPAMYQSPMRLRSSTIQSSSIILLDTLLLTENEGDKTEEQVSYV
CYP2C19, sequence (P33261 whole entry): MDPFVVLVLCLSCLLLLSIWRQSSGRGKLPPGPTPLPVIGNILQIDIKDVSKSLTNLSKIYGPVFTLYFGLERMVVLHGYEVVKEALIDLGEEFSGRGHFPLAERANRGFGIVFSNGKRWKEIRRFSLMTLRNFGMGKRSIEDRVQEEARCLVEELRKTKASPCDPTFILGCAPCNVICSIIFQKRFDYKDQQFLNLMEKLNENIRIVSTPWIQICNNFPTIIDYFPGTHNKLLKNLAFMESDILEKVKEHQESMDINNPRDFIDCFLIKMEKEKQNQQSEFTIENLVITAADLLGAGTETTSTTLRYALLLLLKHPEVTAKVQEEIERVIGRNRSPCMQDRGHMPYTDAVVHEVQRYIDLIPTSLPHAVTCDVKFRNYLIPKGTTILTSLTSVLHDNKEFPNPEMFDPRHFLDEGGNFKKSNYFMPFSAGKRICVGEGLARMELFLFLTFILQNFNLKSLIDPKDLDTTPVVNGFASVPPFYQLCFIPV
Acetylcholinesterase (Homo sapiens), sequence (P22303 whole entry): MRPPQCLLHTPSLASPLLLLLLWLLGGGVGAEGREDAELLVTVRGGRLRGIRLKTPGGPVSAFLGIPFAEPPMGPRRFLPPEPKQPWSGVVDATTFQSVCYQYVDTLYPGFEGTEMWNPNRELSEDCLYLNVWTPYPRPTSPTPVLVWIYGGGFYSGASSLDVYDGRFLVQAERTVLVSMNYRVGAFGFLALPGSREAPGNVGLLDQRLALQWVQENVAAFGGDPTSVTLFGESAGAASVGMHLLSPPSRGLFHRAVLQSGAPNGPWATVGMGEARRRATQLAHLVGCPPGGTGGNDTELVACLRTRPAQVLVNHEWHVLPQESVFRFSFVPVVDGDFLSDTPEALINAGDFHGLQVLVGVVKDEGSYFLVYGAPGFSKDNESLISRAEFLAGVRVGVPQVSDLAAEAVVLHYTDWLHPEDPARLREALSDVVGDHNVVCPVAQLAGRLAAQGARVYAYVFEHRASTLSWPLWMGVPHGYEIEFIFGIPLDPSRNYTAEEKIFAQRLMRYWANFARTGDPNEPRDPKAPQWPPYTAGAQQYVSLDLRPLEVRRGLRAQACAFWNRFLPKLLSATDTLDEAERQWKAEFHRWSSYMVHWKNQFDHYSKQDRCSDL
CYP2D6, sequence (P10635 whole entry): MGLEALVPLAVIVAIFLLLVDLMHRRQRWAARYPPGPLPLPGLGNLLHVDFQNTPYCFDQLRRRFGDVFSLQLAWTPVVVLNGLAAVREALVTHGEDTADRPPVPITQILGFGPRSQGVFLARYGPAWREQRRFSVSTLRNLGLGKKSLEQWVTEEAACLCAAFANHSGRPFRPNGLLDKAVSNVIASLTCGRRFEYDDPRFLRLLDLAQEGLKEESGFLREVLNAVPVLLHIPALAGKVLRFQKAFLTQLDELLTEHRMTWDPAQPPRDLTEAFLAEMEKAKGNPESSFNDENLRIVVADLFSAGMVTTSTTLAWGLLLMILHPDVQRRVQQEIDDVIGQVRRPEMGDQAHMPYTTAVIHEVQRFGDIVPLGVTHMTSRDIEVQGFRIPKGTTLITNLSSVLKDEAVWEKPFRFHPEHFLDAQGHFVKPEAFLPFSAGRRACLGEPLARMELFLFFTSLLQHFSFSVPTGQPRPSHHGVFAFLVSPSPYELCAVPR

SMILES: COc1ccc2ncc(F)c(C(O)C[C@H]3OC[C@H](NCc4ccc5c(n4)NC(=O)CS5)CO3)c2n1 (mixture of isomers)
- MIC (Staphylococcus aureus [1]): ≤ 0.25 µg/mL
- MIC (Staphylococcus aureus [2]): 0.125 µg/mL (≈ 0.249 µM)
- MIC (Staphylococcus aureus [3]): 0.25 µg/mL (≈ 0.498 µM)
- pIC50 (DNA gyrase [4]): 7.27
- pIC50 (Topoisomerase IV): 5.55
- MIC (Staphylococcus aureus [5]): ≤ 0.25 µg/mL
- MIC (Staphylococcus aureus [6]): 2 µg/mL (≈ 3.99 µM)
- pIC50 (K562): 4.28
- pIC50 [7]: < 4.30

SMILES: COc1ccc2ncc(F)c(C(O)C[C@H]3OC[C@H](NCc4cc5c(nn4)OCCS5)CO3)c2n1 (mixture of isomers)
- MIC (Staphylococcus aureus [1]): 0.5 µg/mL (≈ 1.02 µM)
- MIC (Staphylococcus aureus [2]): 1 µg/mL (≈ 2.04 µM)
- MIC (Staphylococcus aureus [3]): 0.5 µg/mL (≈ 1.02 µM)
- pIC50 (DNA gyrase [4]): 6.62
- pIC50 (Topoisomerase IV): 4.96
- Ratio IC50 (Staphylococcus aureus [8]): 47
- MIC (Staphylococcus aureus [5]): 0.5 µg/mL (≈ 1.02 µM)
- MIC (Staphylococcus aureus [6]): 8 µg/mL (≈ 16.3 µM)
- Activity (HepaRG): 17%
- inhibition [9]: > 45%
- inhibition [10]: > 45%
- Papp A→B [11]: 7.85 ×10⁻⁶ cm/s
- Papp B→A [12]: 94.8 ×10⁻⁶ cm/s
- half-life [13]: 21 min
- half-life [14]: 26 min
- inhibition at 10 µM (CYP1A2): > 50%
- inhibition at 10 µM (CYP2B6): > 50%
- inhibition at 10 µM (CYP2C8): > 50%
- inhibition at 10 µM (CYP2C9): > 50%
- inhibition at 10 µM (CYP2C19): > 50%
- inhibition at 10 µM (CYP2D6): > 50%

SMILES: COc1ccc2nccc(CCN3CCC(NCc4ccc5c(c4)OCCO5)CC3)c2c1
- intrinsic clearance (CLint) [15]: 1940 µL/min/mg
- half-life at 2 µM [16]: 2.81 min

SMILES: COc1ccc2ncc(F)c(C[C@H](O)[C@@H]3CC[C@@H](NCc4cc5c(nn4)OCCS5)CO3)c2n1
- half-life [17]: 18.6 min

SMILES: COc1ccc2ncc(F)c(C[C@H](O)[C@H]3OC[C@H](NCc4ccc5c(c4)OCCO5)CO3)c2n1
- MIC (Staphylococcus aureus [1]): 0.125 µg/mL (≈ 0.265 µM)
- MIC (Staphylococcus aureus [2]): 0.125 µg/mL (≈ 0.265 µM)
- MIC (Staphylococcus aureus [3]): 0.125 µg/mL (≈ 0.265 µM)
- MIC50 (Staphylococcus aureus [18]): 0.06 µg/mL (≈ 0.127 µM)
- MIC50 (Enterococcus sp.): 0.06 µg/mL (≈ 0.127 µM)
- MIC50 (Streptococcus pneumoniae): 0.5 µg/mL (≈ 1.06 µM)
- MIC50 (Acinetobacter baumannii): 16 µg/mL (≈ 33.9 µM)
- MIC50 (Bacillus anthracis): 1 µg/mL (≈ 2.12 µM)
- MIC90 (Bacillus anthracis): 4 µg/mL (≈ 8.48 µM)
- pIC50 (DNA gyrase [4]): 7.22
- pIC50 (Topoisomerase IV): 6.42
- pIC50 (DNA gyrase [19]): 5.57
- MIC (Staphylococcus aureus [5]): 0.125 µg/mL (≈ 0.265 µM)
- MIC (Staphylococcus aureus [6]): 4 µg/mL (≈ 8.48 µM)
- pIC50 [7]: 4.52

SMILES: COc1ccc2ncc(F)c(C(O)C[C@H]3OC[C@H](NCc4ccc5c(n4)NC(=O)CS5)CO3)c2c1 (mixture of isomers)
- MIC (Staphylococcus aureus [1]): 0.25 µg/mL (≈ 0.499 µM)
- MIC (Staphylococcus aureus [2]): 0.25 µg/mL (≈ 0.499 µM)
- MIC (Staphylococcus aureus [3]): 0.5 µg/mL (≈ 0.999 µM)
- pIC50 (DNA gyrase [4]): 6.48
- pIC50 (Topoisomerase IV): 5.82
- MIC (Staphylococcus aureus [5]): ≤ 0.25 µg/mL
- MIC (Staphylococcus aureus [6]): 4 µg/mL (≈ 7.99 µM)
- pIC50 (K562): 4.25
- pIC50 [7]: < 4.30

SMILES: C[C@H]1COc2c(N3CCN(C)CC3)c(F)cc3c(=O)c(C(=O)O)cn1c23.C[C@H]1COc2c(N3CCN(C)CC3)c(F)cc3c(=O)c(C(=O)O)cn1c23.O [LEVOFLOXACIN]
- MIC50 (Streptococcus pyogenes): 8 µg/mL
- MIC90 (Streptococcus pyogenes): 64 µg/mL
